Measurements reported in ChEMBL document CHEMBL1772997 (J Med Chem, 2011).
Calls of active or inactive are those of the source. The calls are words filed in the database; no cut-off is given here.

What was measured:
[1] = target: T1, Melatonin receptor type 1A (Homo sapiens, UniProt P48039); assay: Displacement of [125I]-2-iodomelatonin from human MT1 receptor expressed on CHO cells by microscintillation counting; type: cell-based
[2] = target: T2, Melatonin receptor type 1B (Homo sapiens, UniProt P49286); assay: Displacement of [125I]-2-iodomelatonin from human MT2 receptor expressed on CHO cells microscintillation counting; type: cell-based
T2 sequence (P49286 whole entry): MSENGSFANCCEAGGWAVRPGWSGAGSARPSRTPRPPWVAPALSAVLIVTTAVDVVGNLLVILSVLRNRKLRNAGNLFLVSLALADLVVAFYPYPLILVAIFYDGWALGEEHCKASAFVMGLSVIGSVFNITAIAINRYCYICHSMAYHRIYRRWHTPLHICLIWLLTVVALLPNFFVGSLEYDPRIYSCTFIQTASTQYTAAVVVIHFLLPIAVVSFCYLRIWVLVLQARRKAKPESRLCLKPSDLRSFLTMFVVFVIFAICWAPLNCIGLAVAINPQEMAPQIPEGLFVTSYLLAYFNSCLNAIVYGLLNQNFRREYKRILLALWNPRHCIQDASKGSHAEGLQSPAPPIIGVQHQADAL

Homo sapiens = species on record: Homo sapiens; assay: Selectivity ratio, ratio of Ki for human MT1 receptor over Ki for human MT2 receptor
[3] = target: T1, Melatonin receptor type 1A; assay: Agonist activity at human MT1 receptor expressed in CHO cells assessed as inhibition of forskolin-induced cAMP accumulation after 30 mins by EnVision Multilabel Plate Readers; type: functional, cell-based
[4] = target: T3, Melatonin receptor type 1B (Homo sapiens) (UniProt P49286); assay: Agonist activity at human MT2 receptor expressed in CHO cells assessed as inhibition of forskolin-induced cAMP accumulation after 30 mins by EnVision Multilabel Plate Readers relative to control; type: functional, cell-based
T3 sequence (whole entry): T2 sequence (P49286 whole entry)
Method in brief: (§1)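 Stable CHO line expressing human MT2, suspended in modified HBSS with 5 mM HEPES pH 7.4, 0.1% BSA, 100 μM IBMX and 100 μM Ro20-1724; 6 × 10⁴ cells/well. Compound added, then forskolin (final 2 μM), 30 min at room temperature; AlphaScreen cAMP read after 12 h in dark.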

[5] = target: T3, Melatonin receptor type 1B (Homo sapiens); assay: Ratio of compound Ki to melatonin Ki for human MT2 receptor expressed on CHO cells by radioligand displacement assay; type: cell-based
Method in brief: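 Membranes from CHO cells stably expressing human MT1 or MT2, in 50 mM Tris-HCl pH 7.7. Incubated with 2-[¹²⁵I]iodomelatonin, 40 pM for MT1 or 80 pM for MT2, 150 min at 25 °C. […] IC50 by three-parameter fit, Ki by Cheng–Prusoff using Kd 33.9 pM for MT1 and 72.6 pM for MT2.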

[6] = target: T3, Melatonin receptor type 1B (Homo sapiens); assay: Partial agonist activity at human MT2 receptor expressed in CHO cells assessed as inhibition of forskolin-induced cAMP accumulation after 30 mins by EnVision Multilabel Plate Readers relative to control; type: functional, cell-based; method in brief: as §1
Mus musculus [7] = assay: Chronobiotic activity in ICR mouse assessed as reentrainment for 8 hrs advance of dark phase at 3 mg/kg, ip administered 1 hr before dark period once daily for 3 days by running-wheel activity assay; type: functional, organism-based; design: dose 3 mg/kg
Method in brief: (§2)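 Male ICR mice (6 weeks old), housed individually with running wheels under 12/12 light/dark, habituated at least 2 weeks; dark phase then advanced 8 h and kept 14 days. Dosed ip once daily 1 h before dark from shift day, suspended in 0.5% methylcellulose saline, 10 mL/kg. Days to reentrainment: onset advanced >7 h for ≥3 consecutive days, else scored 14 days.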

[8] = target: T2, Melatonin receptor type 1B; assay: Agonist activity at human MT2 receptor expressed in CHO cells assessed as inhibition of forskolin-induced cAMP accumulation after 30 mins by EnVision Multilabel Plate Readers; type: functional, cell-based
Mus musculus [9] = assay: Chronobiotic activity in ICR mouse assessed as reentrainment for 8 hrs advance of dark phase at 30 mg/kg, ip administered 1 hr before dark period once daily for 3 days by running-wheel activity assay; type: functional, organism-based; design: dose 30 mg/kg; method in brief: as §2

T1 sequence (P48039 whole entry): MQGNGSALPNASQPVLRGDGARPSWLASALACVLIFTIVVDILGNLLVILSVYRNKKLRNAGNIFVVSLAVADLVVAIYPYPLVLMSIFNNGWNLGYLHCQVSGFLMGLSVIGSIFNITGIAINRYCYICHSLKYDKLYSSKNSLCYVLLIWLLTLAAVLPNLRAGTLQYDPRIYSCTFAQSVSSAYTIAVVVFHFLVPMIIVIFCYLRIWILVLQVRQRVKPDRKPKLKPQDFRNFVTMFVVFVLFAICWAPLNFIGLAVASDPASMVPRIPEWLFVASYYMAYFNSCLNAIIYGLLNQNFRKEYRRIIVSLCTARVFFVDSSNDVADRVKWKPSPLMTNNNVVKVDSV

CC(=O)NCCC1=C(C(C)C)Cc2ccc3c(c21)CCO3
Ki [1]: 24 pM
Ki [2]: 18 pM
Ratio Ki (Homo sapiens): 1.3

CC(=O)NCCC1=C(Cc2ccccc2)Cc2ccc3c(c21)CCO3
Ki [1]: 2700 pM
Ki [2]: 8.5 pM
Ratio Ki (Homo sapiens): 316
EC50 [3]: 513 pM
Emax [4]: 61.7%

COc1ccccc1C1=C(CCNC(C)=O)c2c(ccc3c2CCO3)C1
Ki [1]: 1100 pM
Ki [2]: 20 pM
Ratio Ki (Homo sapiens): 53

CC(=O)NCCC1=C(c2cccc(C(C)C)c2)Cc2ccc3c(c21)CCO3
Ki [1]: 13000 pM
Ki [2]: 11 pM
Ratio Ki [5]: 19
Ratio Ki (Homo sapiens): 1200
EC50 [3]: 3020 pM
Emax [6]: 72.8%

CCC(=O)NCCC1=C(C(C)C)Cc2ccc3c(c21)CCO3
Ki [1]: 13 pM
Ki [2]: 11 pM
Ratio Ki (Homo sapiens): 1.3

COc1cccc(C2=C(CCNC(C)=O)c3c(ccc4c3CCO4)C2)c1
Ki [1]: 57 pM
Ki [2]: 9 pM
Ratio Ki (Homo sapiens): 6.3

CC(=O)NCCC1=C(Cc2ccsc2)Cc2ccc3c(c21)CCO3
Ki [1]: 880 pM
Ki [2]: 6.7 pM
Ratio Ki (Homo sapiens): 132

CC(C)C1=C(CCNC(=O)C(F)(F)F)c2c(ccc3c2CCO3)C1
Ki [1]: 32 pM
Ki [2]: 10 pM
Ratio Ki (Homo sapiens): 3.1

CC(=O)NCCC1=C(Br)Cc2ccc3c(c21)CCO3
Ki [1]: 8.7 pM
Ki [2]: 14 pM
Ratio Ki (Homo sapiens): 0.61

CC(=O)NCCC1=C(c2ccccc2OC(C)C)Cc2ccc3c(c21)CCO3
Ki [1]: > 100000 pM
Ki [2]: 340 pM
Ratio Ki (Homo sapiens): > 292

CC(=O)NCCC1=C(c2cccnc2)Cc2ccc3c(c21)CCO3
Ki [1]: 69 pM
Ki [2]: 34 pM
Ratio Ki (Homo sapiens): 2.1

CC(=O)NCCC1=C(c2ccoc2)Cc2ccc3c(c21)CCO3
Ki [1]: 6.5 pM
Ki [2]: 9.6 pM
Ratio Ki (Homo sapiens): 0.68

COc1ccc(C2=C(CCNC(C)=O)c3c(ccc4c3CCO4)C2)cc1
Ki [1]: 3000 pM
Ki [2]: 37 pM
Ratio Ki (Homo sapiens): 81

CC(=O)NCCC1=C(CC2CCCCC2)Cc2ccc3c(c21)CCO3
Ki [1]: 9200 pM
Activity (Mus musculus [7]): Active
Ki [2]: 12 pM
Ratio Ki [5]: 18
Ratio Ki (Homo sapiens): 799
EC50 [3]: 4470 pM
EC50 [8]: 1320 pM
Emax [4]: 99%
Activity (Mus musculus [9]): Active

CCNC(=O)NCCC1=C(C(C)C)Cc2ccc3c(c21)CCO3
Ki [1]: 1100 pM
Ki [2]: 84 pM
Ratio Ki (Homo sapiens): 13

CC(=O)NCCC1=CCc2ccc3c(c21)CCO3
Ki [1]: 45 pM
Ki [2]: 22 pM
Ratio Ki [5]: 10
Ratio Ki (Homo sapiens): 2.1

CC(=O)NCCC1=C(c2csc3ccccc23)Cc2ccc3c(c21)CCO3
Ki [1]: 1300 pM
Ki [2]: 6 pM
Ratio Ki (Homo sapiens): 220

CC(C)C1=C(CCNC(=O)C2CC2)c2c(ccc3c2CCO3)C1
Ki [1]: 110 pM
Ki [2]: 35 pM
Ratio Ki (Homo sapiens): 3.2

CC(=O)NCCC1=C(c2ccc(C(C)(C)C)cc2)Cc2ccc3c(c21)CCO3
Ki [1]: 1400 pM
Ki [2]: 770 pM
Ratio Ki (Homo sapiens): 1.8
